Converted amounts (≈) assume the structure as drawn. The source made the active and inactive calls. The rule behind the calls is not given here.
What was measured:
Fusarium solani [1] = assay: Antifungal activity against inoculum range 7.7 x 10^4 to 7.8 x 10^4 conidia/animal Fusarium solani infected in ICR mouse assessed as bacterial count in kidney tissue at 50 mg/kg, po BID treated after 12 hrs of inoculation; type: functional
Outline: (§1)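 Outbred ICR mice were made neutropenic with 5-fluorouracil 150 mg/kg i.v. 1 day before i.v. infection with F. solani isolate 95-2478 conidia (0.2 ml). Posaconazole oral suspension was given by gavage BID from 12 h after inoculation until day 9. Kidneys from moribund animals were homogenized and plated on potato dextrose agar, and CFU/g was counted after 48 h. Group medians were compared with untreated controls by Mann-Whitney.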

Fusarium solani [2] = assay: Antifungal activity against inoculum range 7.7 x 10^4 to 7.8 x 10^4 conidia/animal Fusarium solani infected in ICR mouse assessed as rate of survival at 12.5 mg/kg, po BID treated after 12 hrs of inoculation; type: functional, organism-based; parameters: dose 12.5 mg/kg
Outline: (§2)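 Neutropenic ICR mice (5-fluorouracil 150 mg/kg i.v., day −1) were infected i.v. with F. solani 95-2478 conidia. Posaconazole oral suspension was gavaged BID starting 12 h postinoculation and continued to day 9, then mice were followed off therapy to day 15. Moribund mice were euthanized and death was recorded the next day. Median and percent survival come from Kaplan-Meier curves versus untreated controls.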

Fusarium solani [3] = assay: Antifungal activity against high inoculum 2.9 x 10^6 conidia/animal Fusarium solani infected in ICR mouse assessed as rate of survival at 50 mg/kg, po BID treated after 12 hrs of inoculation; type: functional, organism-based; parameters: dose 50 mg/kg; outline: as §2
Fusarium solani [4] = assay: Antifungal activity against high inoculum 2.9 x 10^6 conidia/animal Fusarium solani infected in ICR mouse assessed as bacterial count in kidney tissue at 6.25 mg/kg, po BID treated after 12 hrs of inoculation; type: functional; outline: as §1
Fusarium solani [5] = assay: Antifungal activity against high inoculum 2.9 x 10^6 conidia/animal Fusarium solani infected in ICR mouse assessed as bacterial count in kidney tissue at 50 mg/kg, po BID treated after 12 hrs of inoculation; type: functional; outline: as §1
Fusarium solani [6] = assay: Antifungal activity against high inoculum 2.9 x 10^6 conidia/animal Fusarium solani infected in ICR mouse assessed as bacterial count in kidney tissue at 12.5 mg/kg, po BID treated after 12 hrs of inoculation; type: functional; outline: as §1
Fusarium solani [7] = assay: Antifungal activity against low - inoculum 7.5 x 10^4 conidia/ml Fusarium solani infected in ICR mouse assessed as bacterial count in kidney tissue at 6.25 mg/kg, po BID treated 2 days prior of infection; type: functional
Outline: (§3)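 Prophylaxis model: posaconazole oral suspension was given by gavage BID starting 2 days before i.v. conidial challenge and continued to day 9. ICR mice were made neutropenic with 5-fluorouracil 150 mg/kg i.v. 1 day pre-inoculation, with n ≥10 per regimen. Kidneys were homogenized and plated on potato dextrose agar, and CFU/g was read after 48 h. Results were compared with untreated controls by Mann-Whitney.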

Fusarium solani [8] = assay: Antifungal activity against low - inoculum 7.5 x 10^4 conidia/ml Fusarium solani infected in ICR mouse assessed as rate of survival at 12.5 mg/kg, po BID treated 2 days prior of infection; type: functional, organism-based; parameters: dose 12.5 mg/kg
Outline: (§4)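 Dosing began 2 days before i.v. F. solani 95-2478 challenge in ICR mice made neutropenic with 5-fluorouracil (150 mg/kg i.v., day −1). Posaconazole oral suspension was gavaged BID through day 9, with observation off drug until day 15, n ≥10 per regimen. Moribund animals were euthanized and scored dead the next day. Kaplan-Meier median survival was compared with untreated controls.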

Fusarium solani [9] = assay: Antifungal activity against inoculum of 1x10^5 conidia/ml Fusarium solani isolate 95-2478 after 24 hrs by XTT assay; type: functional, organism-based; conditions: isolate 95-2478, 24 h
Outline: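 Isolate 95-2478 conidia were grown 10 days at 37°C on potato dextrose agar. They were exposed in microtiter trays to posaconazole (DMSO stock; final 0 to 8 μg/ml) in RPMI with 2% glucose and 0.165 M MOPS, pH 7.0. Incubation ran 24 or 48 h, and XTT reduction was read at 492 nm in triplicate. Absorbance was expressed as percent of growth control, and IC50/IC90 came from a four-parameter inhibitory sigmoid fit.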

Fusarium solani [10] = assay: Antifungal activity against mid- inoculum 6.5 x 10^5 conidia/ml Fusarium solani infected in ICR mouse assessed as bacterial count in kidney tissue at 25 mg/kg, po BID treated 2 days prior of infection; type: functional; outline: as §3
Fusarium solani [11] = assay: Antifungal activity against mid- inoculum 6.5 x 10^5 conidia/ml Fusarium solani infected in ICR mouse assessed as bacterial count in kidney tissue at 6.25 mg/kg, po BID treated 2 days prior of infection; type: functional; outline: as §3
Fusarium solani [12] = assay: Antifungal activity against mid- inoculum 6.5 x 10^5 conidia/ml Fusarium solani infected in ICR mouse assessed as rate of survival at 12.5 mg/kg, po BID treated 2 days prior of infection; type: functional, organism-based; parameters: dose 12.5 mg/kg; outline: as §4
Fusarium solani [13] = assay: Antifungal activity against low - inoculum 7.5 x 10^4 conidia/ml Fusarium solani infected in ICR mouse assessed as bacterial count in kidney tissue at 25 mg/kg, po BID treated 2 days prior of infection; type: functional; outline: as §3
Fusarium solani [14] = assay: Antifungal activity against inoculum range 6.5 x 10^5 to 6.8 x 10^5 conidia/animal Fusarium solani infected in ICR mouse assessed as bacterial count in kidney tissue at 12.5 mg/kg, po BID treated after 12 hrs of inoculation; type: functional; outline: as §1
Fusarium solani [15] = assay: Antifungal activity against low - inoculum 7.5 x 10^4 conidia/ml Fusarium solani infected in ICR mouse assessed as rate of survival at 50 mg/kg, po BID treated 2 days prior of infection; type: functional, organism-based; parameters: dose 50 mg/kg; outline: as §4
Fusarium solani [16] = assay: Antifungal activity against mid- inoculum 6.5 x 10^5 conidia/ml Fusarium solani infected in ICR mouse assessed as rate of survival at 6.25 mg/kg, po BID treated 2 days prior of infection; type: functional, organism-based; parameters: dose 6.25 mg/kg; outline: as §4
Fusarium solani [17] = assay: Antifungal activity against inoculum range 6.5 x 10^5 to 6.8 x 10^5 conidia/animal Fusarium solani infected in ICR mouse assessed as rate of survival at 6.25 mg/kg, po BID treated after 12 hrs of inoculation; type: functional, organism-based; parameters: dose 6.25 mg/kg; outline: as §2
Fusarium solani [18] = assay: Antifungal activity against mid- inoculum 6.5 x 10^5 conidia/ml Fusarium solani infected in ICR mouse assessed as rate of survival at 50 mg/kg, po BID treated 2 days prior of infection; type: functional, organism-based; parameters: dose 50 mg/kg; outline: as §4
Fusarium solani [19] = assay: Antifungal activity against high inoculum 2.9 x 10^6 conidia/animal Fusarium solani infected in ICR mouse assessed as rate of survival at 6.25 mg/kg, po BID treated after 12 hrs of inoculation; type: functional, organism-based; parameters: dose 6.25 mg/kg; outline: as §2
Fusarium solani [20] = assay: Antifungal activity against inoculum range 7.7 x 10^4 to 7.8 x 10^4 conidia/animal Fusarium solani infected in ICR mouse assessed as rate of survival at 50 mg/kg, po BID treated after 12 hrs of inoculation; type: functional, organism-based; parameters: dose 50 mg/kg; outline: as §2
Fusarium solani [21] = assay: Antifungal activity against inoculum range 6.5 x 10^5 to 6.8 x 10^5 conidia/animal Fusarium solani infected in ICR mouse assessed as bacterial count in kidney tissue at 50 mg/kg, po BID treated after 12 hrs of inoculation; type: functional; outline: as §1
Fusarium solani [22] = assay: Antifungal activity against mid- inoculum 6.5 x 10^5 conidia/ml Fusarium solani infected in ICR mouse assessed as bacterial count in kidney tissue at 50 mg/kg, po BID treated 2 days prior of infection; type: functional; outline: as §3
Fusarium solani [23] = assay: Antifungal activity against inoculum range 7.7 x 10^4 to 7.8 x 10^4 conidia/animal Fusarium solani infected in ICR mouse assessed as rate of survival at 25 mg/kg, po BID treated after 12 hrs of inoculation; type: functional, organism-based; parameters: dose 25 mg/kg; outline: as §2
Fusarium solani [24] = assay: Antifungal activity against mid- inoculum 6.5 x 10^5 conidia/ml Fusarium solani infected in ICR mouse assessed as rate of survival at 25 mg/kg, po BID treated 2 days prior of infection; type: functional, organism-based; parameters: dose 25 mg/kg; outline: as §4

In the case of `CC[C@@H]([C@H](C)O)n1ncn(-c2ccc(N3CCN(c4ccc(OC[C@@H]5CO[C@@](Cn6cncn6)(c6ccc(F)cc6F)C5)cc4)CC3)cc2)c1=O` [POSACONAZOLE], the log10CFU/g (Fusarium solani [1]) is reported as 4.6, the Activity (Fusarium solani [2]) is reported as “Active” and the Activity (Fusarium solani [3]) is reported as “Active”. It also gave a log10CFU/g (Fusarium solani [4]) of 5.6, a log10CFU/g (Fusarium solani [5]) of 5.2 and a log10CFU/g (Fusarium solani [6]) of 5.3. The log10CFU/g (Fusarium solani [7]) was 2.8, the Activity (Fusarium solani [8]) was “Active” and the IC90 (Fusarium solani [9]) was 7.2 µg/mL (≈ 10.3 µM). For the same compound, the IC90 (Fusarium solani [9]; read-out: IC90) was greater than 8 µg/mL, the log10CFU/g (Fusarium solani [10]) was 5.5 and the log10CFU/g (Fusarium solani [11]) was 5.6. For the same compound, the Activity (Fusarium solani [12]) was “Active”, the log10CFU/g (Fusarium solani [13]) was 4.5 and the log10CFU/g (Fusarium solani [14]) was 5.8. For the same compound, the Activity (Fusarium solani [15]) was “Active”, the Activity (Fusarium solani [16]) was “Active” and the Activity (Fusarium solani [17]) was “Active”. The Activity (Fusarium solani [18]) was “Active”, the Activity (Fusarium solani [19]) was “Active” and the Activity (Fusarium solani [20]) was “Active”. The log10CFU/g (Fusarium solani [21]) was 5.4, the log10CFU/g (Fusarium solani [22]) was 4.7 and the Activity (Fusarium solani [23]) was “Active”. The Activity (Fusarium solani [24]) was “Active”.

— ChEMBL document CHEMBL1649304, “Efficacy of posaconazole as treatment and prophylaxis against Fusarium solani” (Antimicrob Agents Chemother, 2010)
